≈ marks a conversion by molar mass, not a printed value.
Key:
Cytotoxicity [1] = format: cell-based, human; conditions: human, DU-145 prostate cancer cells
In short: (§1)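 Cells grown per ATCC protocols, trypsin-EDTA harvested, trypan-blue counted, seeded at […] cells/well, and allowed to recover 24 h (37 °C, 5% CO2). They were then treated in triplicate at final 20, 10, 5, 2.5, 1.25, 0.625 and 0.0625 μM for 48 h. Fixed with cold TCA (16% final, 4 °C, 1 h), stained 15 min with SRB in 1% acetic acid, dye dissolved in 10 mM Tris base, A560 read. IC50 derived from absorbance; study done in duplicate.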

[2] = molecular target: RNA topoisomerase activity of E. coli topoisomerase I (EcoTop1) (Escherichia coli, UniProt P06612); experiment: RNA topoisomerase inhibition assay; format: biochemical; conditions: 10 nM EcoTop1; for concentration at which RNA topoisomerase activity is inhibited: concentration-dependent, 2.5–40 μM tested; for effect on the RNA topoisomerase activity of EcoTop1: even at 80 μM concentrations; for inhibitory effect on the RNA topoisomerase activity of EcoTop1: at concentrations up to 50 μM
Cytotoxicity [3] = format: cell-based; conditions: human, PCS 201-010 normal dermal fibroblast cells
In short: as §1

E. coli K12 = conditions: compounds 1–4 reproduced; ref [35]; cited from earlier work
[4] = molecular target: T1, human DNA topoisomerase I (Homo sapiens, UniProt P11387); conditions: read-out: IC50 hTopoI, values reproduced, ref [35]; cited from earlier work
T1 sequence (P11387 1-765): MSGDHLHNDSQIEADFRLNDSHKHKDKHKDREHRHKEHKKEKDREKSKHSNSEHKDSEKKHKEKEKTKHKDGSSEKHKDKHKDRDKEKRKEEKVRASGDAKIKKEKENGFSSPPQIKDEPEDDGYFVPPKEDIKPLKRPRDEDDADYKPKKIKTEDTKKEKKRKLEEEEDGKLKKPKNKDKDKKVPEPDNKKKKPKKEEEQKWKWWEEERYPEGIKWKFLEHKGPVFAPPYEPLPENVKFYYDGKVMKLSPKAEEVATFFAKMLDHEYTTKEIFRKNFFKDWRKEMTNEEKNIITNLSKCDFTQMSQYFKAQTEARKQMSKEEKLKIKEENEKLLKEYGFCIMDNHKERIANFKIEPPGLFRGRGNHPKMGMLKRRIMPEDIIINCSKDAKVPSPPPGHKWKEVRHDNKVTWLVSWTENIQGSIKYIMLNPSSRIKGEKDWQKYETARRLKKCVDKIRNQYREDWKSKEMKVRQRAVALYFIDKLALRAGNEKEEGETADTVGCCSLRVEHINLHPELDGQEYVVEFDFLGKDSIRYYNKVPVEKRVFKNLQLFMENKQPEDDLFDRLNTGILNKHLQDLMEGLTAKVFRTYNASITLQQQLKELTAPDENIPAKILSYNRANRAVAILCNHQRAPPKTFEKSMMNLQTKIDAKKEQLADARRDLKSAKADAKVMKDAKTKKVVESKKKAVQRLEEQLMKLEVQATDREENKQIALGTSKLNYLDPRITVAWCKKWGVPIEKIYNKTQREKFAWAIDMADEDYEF

E. faecalis 29212 = conditions: compounds 1–4 reproduced; ref [35]; cited from earlier work
A. baumanni 19606 = experiment: MIC by microbroth dilution; format: cell-based, Acinetobacter baumanni; conditions: Acinetobacter, 19606, 24 h, read-out: MIC A. baumanni 19606
In short: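 CLSI microbroth dilution in Mueller-Hinton broth. Strains were grown at 37 °C with shaking to log phase, pelleted, and resuspended in 0.85% saline to OD625 0.1. Final inoculum 5 × 10^5 CFU/mL in 96-well plates, tested in triplicate, incubated 24 h at 37 °C. Growth was read as OD at 625 nm.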

[5] = test system: human prostate cancer cell line DU-145; experiment: Cytotoxicity; format: cell-based; conditions: 48 h treatment, SRB
In short: as §1

[6] = test system: Gram-positive bacterial strains; experiment: MIC by microbroth dilution, summary over strains in text; format: cell-based; conditions: Shigella flexneri, read-out: MIC values against most Gram-positive strains
E. coli 25922 = conditions: compounds 1–4 reproduced; ref [35]; cited from earlier work
S. aureus 29213 = conditions: compounds 1–4 reproduced; ref [35]; cited from earlier work
S. aureus 33591 = conditions: compounds 1–4 reproduced; ref [35]; cited from earlier work
[7] = molecular target: E. coli DNA topoisomerase I (Escherichia coli, UniProt P06612); format: biochemical; conditions: at 50 μM
Chain of E. coli DNA topoisomerase I (P06612 whole entry): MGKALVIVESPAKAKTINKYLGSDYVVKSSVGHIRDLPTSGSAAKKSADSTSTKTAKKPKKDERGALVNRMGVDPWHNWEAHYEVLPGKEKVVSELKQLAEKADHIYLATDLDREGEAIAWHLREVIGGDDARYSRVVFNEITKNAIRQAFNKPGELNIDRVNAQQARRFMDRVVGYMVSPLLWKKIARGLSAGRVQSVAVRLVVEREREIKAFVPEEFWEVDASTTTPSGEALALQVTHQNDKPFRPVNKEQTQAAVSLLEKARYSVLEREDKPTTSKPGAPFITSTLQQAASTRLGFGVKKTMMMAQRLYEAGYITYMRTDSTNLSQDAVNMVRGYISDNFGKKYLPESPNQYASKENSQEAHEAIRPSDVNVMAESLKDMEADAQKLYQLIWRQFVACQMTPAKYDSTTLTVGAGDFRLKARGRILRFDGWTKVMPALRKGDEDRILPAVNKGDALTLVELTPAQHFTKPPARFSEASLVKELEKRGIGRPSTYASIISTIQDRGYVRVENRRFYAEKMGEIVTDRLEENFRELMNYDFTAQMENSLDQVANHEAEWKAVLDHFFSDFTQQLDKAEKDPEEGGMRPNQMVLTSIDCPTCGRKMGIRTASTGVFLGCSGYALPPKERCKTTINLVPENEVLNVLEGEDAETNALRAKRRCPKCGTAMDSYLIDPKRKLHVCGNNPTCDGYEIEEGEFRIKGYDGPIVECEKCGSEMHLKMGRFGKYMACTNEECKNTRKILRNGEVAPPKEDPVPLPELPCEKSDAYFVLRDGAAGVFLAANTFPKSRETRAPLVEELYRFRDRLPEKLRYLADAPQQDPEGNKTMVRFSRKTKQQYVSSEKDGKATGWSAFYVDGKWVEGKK

Chain of RNA topoisomerase activity of E. coli topoisomerase I (EcoTop1) (P06612 whole entry): as above

C#CCOCCCCCCCCCCCCOc1ccc(-c2nc3ccc(-c4nc5ccc(N6CCN(C)CC6)cc5[nH]4)cc3[nH]2)cc1 [Compound 8, 6-(4-Methylpiperazin-1-yl)-2′-(4-(12-(prop-2-ynyloxy)dodecyloxy)phenyl)-1H,3′H-2,5′-bibenzo[d]imidazole]
IC50 at 48 h (Cytotoxicity [1]): > 10 µM
concentration at which RNA topoisomerase activity is inhibited [2]: about 10 μM
IC50 at 48 h (Cytotoxicity [3]): > 10 µM

C#CCCCCCCCCCOc1ccc(-c2nc3ccc(-c4nc5ccc(N6CCN(C)CC6)cc5[nH]4)cc3[nH]2)cc1 [Compound 3]
IC50 at 48 h (Cytotoxicity [1]): > 10 µM
concentration at which RNA topoisomerase activity is inhibited [2]: about 10 μM
MIC E. coli K12 (E. coli K12): 8 to 16 µg/mL
IC50 [4]: > 50 µM
MIC E. faecalis 29212 (E. faecalis 29212): 16 to 32 µg/mL

CN1CCN(c2ccc3nc(-c4ccc(OCCCNC(=O)OC(C)(C)C)cc4)[nH]c3c2)CC1 [Compound 15, tert-Butyl 3-(4-(6-(4-Methylpiperazin-1-yl)-1H-benzo[d]imidazol-2-yl)phenoxy)propylcarbamate]
MIC (A. baumanni 19606): > 32 µg/mL

CCOc1ccc2nc3cc(N)ccc3c(N)c2c1 [ethacridine, reference compound]
effect on the RNA topoisomerase activity of EcoTop1 [2]: do not have any effect

C#CCOCCCCCCOc1ccc(-c2nc3ccc(-c4nc5ccc(N6CCN(C)CC6)cc5[nH]4)cc3[nH]2)cc1 [Compound 5, 6-(4-Methylpiperazin-1-yl)-2′-(4-(6-(prop-2-ynyloxy)-hexyloxy)phenyl)-1H,3′H-2,5′-bibenzo[d]imidazole]
MIC (A. baumanni 19606): > 32 µg/mL
cytotoxicity to DU-145 compared with Hoechst 33258 [5]: more cytotoxic
inhibitory effect on the RNA topoisomerase activity of EcoTop1 [2]: no discernible inhibitory effect

C#CCCCCOc1ccc(-c2nc3ccc(-c4nc5ccc(N6CCN(C)CC6)cc5[nH]4)cc3[nH]2)cc1 [Compound 2]
cytotoxicity to DU-145 compared with Hoechst 33258 [5]: more cytotoxic
MIC [6]: 0.3 to 4 µg/mL (≈ 0.594 to 7.93 µM)
MIC E. coli 25922 (E. coli 25922): 8 to 16 µg/mL
inhibitory effect on the RNA topoisomerase activity of EcoTop1 [2]: no discernible inhibitory effect
MIC S. aureus 29213 (S. aureus 29213): 2 to 4 µg/mL
MIC S. aureus 33591 (S. aureus 33591): 2 to 4 µg/mL
MIC E. coli K12 (E. coli K12): 8 to 16 µg/mL
IC50 [4]: > 50 µM

Oc1ccc(-c2nc3ccccc3[nH]2)cc1 [Compound 13, 4-(1H-Benzo[d]imidazol-2-yl)phenol]
MIC (A. baumanni 19606): 16 to 32 µg/mL (≈ 76.1 to 152 µM)

C#CCOCCCCOc1ccc(-c2nc3ccc(-c4nc5ccc(N6CCN(C)CC6)cc5[nH]4)cc3[nH]2)cc1 [Compound 4]
cytotoxicity to DU-145 compared with Hoechst 33258 [5]: more cytotoxic
MIC [6]: 0.3 to 4 µg/mL (≈ 0.561 to 7.48 µM)
MIC E. coli 25922 (E. coli 25922): 8 to 16 µg/mL
inhibitory effect on the RNA topoisomerase activity of EcoTop1 [2]: no discernible inhibitory effect
MIC S. aureus 29213 (S. aureus 29213): 2 to 4 µg/mL
MIC S. aureus 33591 (S. aureus 33591): 2 to 4 µg/mL
MIC E. coli K12 (E. coli K12): 8 to 16 µg/mL
IC50 [4]: > 50 µM

C#CCOc1ccc(-c2nc3ccc(-c4nc5ccc(N6CCN(C)CC6)cc5[nH]4)cc3[nH]2)cc1 [Compound 1]
cytotoxicity to DU-145 compared with Hoechst 33258 [5]: more cytotoxic
MIC [6]: 0.3 to 4 µg/mL (≈ 0.649 to 8.65 µM)
inhibitory effect on the RNA topoisomerase activity of EcoTop1 [2]: no discernible inhibitory effect
MIC S. aureus 29213 (S. aureus 29213): 2 to 4 µg/mL
MIC S. aureus 33591 (S. aureus 33591): 2 to 4 µg/mL
MIC E. faecalis 29212 (E. faecalis 29212): 16 to 32 µg/mL

CN1CCN(c2ccc3nc(-c4ccc5nc(-c6ccc(O)cc6)[nH]c5c4)[nH]c3c2)CC1.Cl.Cl.Cl [Hoechst 33258, reference compound]
IC50 at 48 h (Cytotoxicity [1]): > 10 µM
MIC [6]: 0.3 to 4 µg/mL

CN1CCN(c2ccc3nc(-c4ccc(OCc5cn(CCN=[N+]=[N-])nn5)cc4)[nH]c3c2)CC1 [Compound 19, 2-(4-((1-(2-Azidoethyl)-1H-1,2,3-triazol-4-yl)methoxy)-phenyl)-6-(4-methylpiperazin-1-yl)-1H-benzo[d]imidazole]
MIC (A. baumanni 19606): > 32 µg/mL

CCOc1ccc(-c2nc3cc(-c4nc5cc(N6CCN(C)CC6)ccc5[nH]4)ccc3[nH]2)cc1 [Hoechst 33342, reference compound]
MIC [6]: 0.3 to 4 µg/mL (≈ 0.663 to 8.84 µM)
effect on the RNA topoisomerase activity of EcoTop1 [2]: do not have any effect

CN1CCN(c2ccc3nc(-c4ccc(OCc5cn(CCCCN=[N+]=[N-])nn5)cc4)[nH]c3c2)CC1 [Compound 20]
inhibitory effect on the RNA topoisomerase activity of EcoTop1 [2]: no discernible inhibitory effect

C#CCOCCCCCCCCOc1ccc(-c2nc3ccc(-c4nc5ccc(N6CCN(C)CC6)cc5[nH]4)cc3[nH]2)cc1 [Compound 6, 6-(4-Methylpiperazin-1-yl)-2′-(4-(8-(prop-2-ynyloxy)octyloxy)phenyl)-1H,3′H-2,5′-bibenzo[d]imidazole]
cytotoxicity to DU-145 compared with Hoechst 33258 [5]: more cytotoxic
concentration at which RNA topoisomerase activity is inhibited [2]: about 10 μM

C#CCOCCOCCOCCOCCOCCOCCOc1ccc(-c2nc3ccc(-c4nc5ccc(N6CCN(C)CC6)cc5[nH]4)cc3[nH]2)cc1 [Compound 9, 2′-(4-(3,6,9,12,15,18-Hexaoxahenicos-20-ynyloxy)phenyl)-6-(4-methylpiperazin-1-yl)-1H,3′H-2,5′-bibenzo[d]imidazole]
MIC (A. baumanni 19606): > 32 µg/mL
IC50 at 48 h (Cytotoxicity [1]): > 10 µM
inhibition of the activity of E. coli DNA topoisomerase I [7]: did not significantly inhibit
inhibitory effect on the RNA topoisomerase activity of EcoTop1 [2]: no discernible inhibitory effect

C#CCOCCCCCCCCCCOc1ccc(-c2nc3ccc(-c4nc5ccc(N6CCN(C)CC6)cc5[nH]4)cc3[nH]2)cc1 [Compound 7, 6-(4-Methylpiperazin-1-yl)-2′-(4-(10-(prop-2-ynyloxy)decyloxy)phenyl)-1H,3′H-2,5′-bibenzo[d]imidazole]
MIC (A. baumanni 19606): > 32 µg/mL
IC50 at 48 h (Cytotoxicity [1]): > 10 µM
concentration at which RNA topoisomerase activity is inhibited [2]: about 10 μM

C#Cc1ccc(-c2cn(CCOc3ccc(-c4nc5ccc(N6CCN(C)CC6)cc5[nH]4)cc3)nn2)cc1 [Compound 21, 2-(4-(2-(4-(4-Ethynylphenyl)-1H-1,2,3-triazol-1-yl)ethoxy)-phenyl)-6-(4-methylpiperazin-1-yl)-1H-benzo[d]imidazole]
MIC (A. baumanni 19606): > 32 µg/mL

— article PMC12125705 (Journal of medicinal chemistry, 2017)
